The values that follow come from ChEMBL document CHEMBL1154741, “Radiosynthesis and radiopharmacological evaluation of cyclin-dependent kinase 4 (Cdk4) inhibitors” (Eur J Med Chem, 2010).

In series [1] the target is Cyclin-dependent kinase 4 (Homo sapiens, UniProt P11802). In words: Inhibition of CDK4.
Series [2] deals with Cyclin-dependent kinase 2 (Homo sapiens, UniProt P24941). Nature of the series: Inhibition of CDK2.
Series [3] deals with Cyclin-dependent kinase 1 (Homo sapiens, UniProt P06493). In words: Inhibition of CDK1.
Series [4] in a line: Stability in cell culture medium after 24 hrs by HPLC. In kind it is physicochemical. The following applies: read-out: Stability. A digest of the protocol: (§1)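 50 kBq radiotracer was added to 1 mL of PBS (0.1 M, pH 7.4), ethanol, culture medium (RPMI + 10% FKS + 1% pen/strep) or fresh rat plasma and held at 37 °C for 30 min or 24 h. Samples were analysed by radio-HPLC on a C18 column with a Soerensen buffer (0.01 M, pH 7.4)/methanol gradient; intact tracer is reported as percent.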

For the next series, the system named is Liver. Nature of the series: Biodistribution in Wistar rat liver at 0.2 to 0.3 MBq, iv after 5 mins. Particulars: in vivo. In kind it is ADME, organism-based. A digest of the protocol: (§2)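 Normal male Wistar rats (180 ± 20 g) given a single iv tail-vein injection of 0.2–0.3 MBq radiotracer in solution containing 1% HSA. Under ether anaesthesia at 5 min p.i., blood was taken by heart puncture and the animals euthanized. Organs were removed, weighed and counted in a calibrated well counter. Results are SUV = (organ activity/organ weight)/(given activity/body weight); mean ± SD, n = 8.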

The nature of series [5]: Stability in ethanol after 30 mins by HPLC. In kind it is physicochemical. The following applies: read-out: Stability. In outline: as §1
The subject of another series is Kidney. Nature of the series: Biodistribution in Wistar rat kidney at 0.2 to 0.3 MBq, iv after 5 mins. In kind it is ADME, organism-based. The following applies: in vivo. In outline: as §2
A short description of series [6]: Stability in Wistar rat plasma after 30 mins. It counts as ADME, cell-free. The following applies: read-out: Stability. A digest of the protocol: as §1
In another series the test system is Lung. In words: Biodistribution in Wistar rat lung at 0.2 to 0.3 MBq, iv after 5 mins. In kind it is ADME, organism-based. Particulars: in vivo. In outline: as §2
The nature of series [7]: Stability in ethanol after 24 hrs by HPLC. It counts as physicochemical. Particulars: read-out: Stability. A digest of the protocol: as §1
A short description of series [8]: Stability in PBS buffer at pH7.4 after 24 hrs by HPLC. It counts as physicochemical. Particulars: pH 7.4, read-out: Stability. A digest of the protocol:
as §1

Series [9] in a line: Lipophilicity log D at pH 7.4. In kind it is physicochemical. Particulars: buffer.
A further series relates to FaDu. Nature of the series: Cellular uptake in human FADU cells measured per mg of protein at 25 kBq after 1 hr. In kind it is ADME, cell-based. A digest of the protocol:
(§3)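 HT-29 cells in McCoy's 5A and FaDu cells in RPMI 1640, both with 10% FBS, were seeded at 5 × 10⁴ cells/well and left overnight. About 25 kBq radiotracer in 0.25 mL medium was added at 37 °C. Cells were washed three times with ice-cold PBS, lysed in 0.1 M NaOH/1% SDS and gamma-counted. Protein was measured by BCA; results are %ID/mg protein.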

A short description of series [10]: Stability in PBS buffer at pH7.4 after 30 mins by HPLC. In kind it is physicochemical. Particulars: pH 7.4, read-out: Stability. In outline:
as §1

The nature of series [11]: Stability in Wistar rat plasma after 24 hrs. Particulars: read-out: Stability. In kind it is ADME, cell-free. In outline: as §1
The next series deals with HT-29. In words: Cellular uptake in human HT-29 cells measured per mg of protein at 25 kBq after 1 hr. In kind it is ADME, cell-based. Particulars: ht-29, 1 h. A digest of the protocol: as §3

Sequence of Cyclin-dependent kinase 4 (P11802 whole entry): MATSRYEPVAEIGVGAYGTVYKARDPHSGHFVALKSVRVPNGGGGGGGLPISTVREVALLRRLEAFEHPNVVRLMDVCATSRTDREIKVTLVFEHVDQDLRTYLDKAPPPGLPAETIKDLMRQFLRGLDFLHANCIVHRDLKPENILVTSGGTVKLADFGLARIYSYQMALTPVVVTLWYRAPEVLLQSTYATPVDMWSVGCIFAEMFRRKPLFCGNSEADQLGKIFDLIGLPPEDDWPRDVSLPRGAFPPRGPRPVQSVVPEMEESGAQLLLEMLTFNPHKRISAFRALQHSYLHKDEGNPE
Sequence of Cyclin-dependent kinase 1 (P06493 whole entry): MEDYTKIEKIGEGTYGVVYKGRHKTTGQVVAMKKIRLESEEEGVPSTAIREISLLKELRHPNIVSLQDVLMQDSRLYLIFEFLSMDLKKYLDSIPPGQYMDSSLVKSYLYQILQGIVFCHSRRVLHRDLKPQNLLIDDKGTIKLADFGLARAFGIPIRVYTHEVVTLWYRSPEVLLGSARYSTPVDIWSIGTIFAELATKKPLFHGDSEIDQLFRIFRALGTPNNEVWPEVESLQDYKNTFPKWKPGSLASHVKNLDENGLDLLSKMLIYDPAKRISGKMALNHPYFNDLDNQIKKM

The compound `O=c1ccc2cnc(Nc3ccc(N4CCC(CCCO)CC4)cc3)nc2n1C1CC2CCC1C2` (stereo not drawn) yielded a half-maximal inhibitory concentration (IC50) in series [1] of less than 20 nM.
In the case of `Cc1c(I)c(=O)n(C2CCCC2)c2nc(Nc3ccc(N4CCNCC4)cc3)ncc12`, the values for the IC50 in series [1], in [2] and in series [3] were less than 20 nM, greater than 360 nM and greater than 360 nM, respectively.
Consider `Cc1c([124I])c(=O)n(C2CCCC2)c2nc(Nc3ccc(N4CCNCC4)cn3)ncc12`, for which the remaining at 24 h in [4] is 97%; in [7], 97%; in series [8] it was 95%; in series [11], 94%. The figures for the SUV with Liver, in the series on Kidney and with Lung were greater than 3.2, greater than 3.2 and 8.43, respectively. Besides, the results for the remaining at 0.5 h in series [5], in series [6] and in series [10] were 98%, 94% and 97%, respectively. This compound came in with a logD in series [9] of 1.99. In the series with FaDu, this compound registered a Drug uptake of 900 %Idose.
As to `Cc1c([124I])c(=O)n(C2CCCC2)c2nc(Nc3ccc(N4CCNCC4)cc3)ncc12`, the remaining at 24 h in series [4] was 96%; in [7] it was 94%; in [8], 86%; in [11], 94%. Moreover, the values for the SUV in the series on Liver, in the series with Kidney and with Lung were greater than 3.2, greater than 3.2 and 8.67, respectively. The remaining at 0.5 h came to 93% in [5], 93% in series [6] and 92% in series [10]. Moreover, the Drug uptake in the series with HT-29 was determined as 750 %Idose. This compound showed a log distribution coefficient (logD) in series [9] of 2.77.

For orientation: IC50 means the point on the concentration scale where inhibition reaches its midpoint. A high value points to weaker potency. For orientation: logD means lipophilicity at a set pH, counting ionised and neutral species. A low value points to a more hydrophilic compound.
